SKN-1 inh: C. elegans SKN-1 inhibition; C. elegans VP596 Pgst-4::GFP/RFP ratio, acrylamide-induced, 24 h; inhibition, % at 21.8 µM; hit rate 0.49% among 360,000; AID 624304;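 active = interference check ratio from 0.5 to 1.5 plus GFP to RFP signal ratio inhibition reaching or exceeding a fixed threshold, cut at about 30% in these data, passing the limit was not always enough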
NR3A LBD binder: NR3A (human) ligand-binding domain modulation. NR3A LBD differential scanning fluorimetry, Tm shift; 0% = protein alone, 100% = glycine-bound protein. Tm shift relative to glycine control, % at 25 µM. hit rate 2.5% among 340,000;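 active = melting temperature shift of at least 10% of the positive control shift, at one fixed dose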
ADAM17 inh: ADAM17 inhibition, QFRET primary screen; inhibition, % at 6.95 µM; recombinant ADAM17, EDANS/DABCYL FRET peptide cleavage; P78536; AID 720648; hit rate 0.83% among 370,000;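 active = inhibition above the mean of compounds lying between control limits plus 3 SD, set per campaign, cut at about 8.5% in these data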;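 also: 0% = DMSO-only wells as the low control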
Target sequence (P78536 215-824 limits assumed): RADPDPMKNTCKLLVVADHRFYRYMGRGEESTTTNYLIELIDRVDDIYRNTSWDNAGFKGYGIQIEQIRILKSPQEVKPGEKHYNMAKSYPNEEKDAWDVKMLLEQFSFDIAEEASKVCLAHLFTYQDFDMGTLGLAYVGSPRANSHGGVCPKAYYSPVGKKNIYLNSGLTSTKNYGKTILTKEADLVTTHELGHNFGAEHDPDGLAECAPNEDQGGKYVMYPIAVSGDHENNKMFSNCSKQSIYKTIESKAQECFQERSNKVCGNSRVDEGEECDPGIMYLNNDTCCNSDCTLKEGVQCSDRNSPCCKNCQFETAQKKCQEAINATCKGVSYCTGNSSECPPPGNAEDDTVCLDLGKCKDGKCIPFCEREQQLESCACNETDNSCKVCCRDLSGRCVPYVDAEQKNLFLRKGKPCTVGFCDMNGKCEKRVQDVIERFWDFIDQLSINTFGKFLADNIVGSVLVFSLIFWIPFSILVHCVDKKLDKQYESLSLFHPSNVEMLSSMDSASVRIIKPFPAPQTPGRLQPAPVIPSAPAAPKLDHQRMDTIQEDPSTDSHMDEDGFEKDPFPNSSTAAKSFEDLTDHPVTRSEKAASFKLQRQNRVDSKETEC
MPTP block: blocks calcium-induced mitochondrial swelling; isolated mouse mitochondria, Ca2+ swelling absorbance, 30 min; inhibition, % at 10 µM; hit rate 1.4% among 360,000; AID 602449;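 active = inhibition of 50% or more, scaled per plate between neutral and stimulator controls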;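 also: 0% = DMSO wells given calcium and 100% = 1 mM EGTA wells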
ADAM10 inh: inhibitors of human ADAM10 | hit rate 0.62% among 370,000 | O14672 | inhibition, % at 7 µM | recombinant ADAM10, EDANS/DABCYL FRET peptide cleavage, 3 h;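 active = inhibition above a per-campaign cutoff equal to the mean of compounds falling between control-based bounds plus 3 SD, cut at about 20% in these data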;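 also: 0% = DMSO wells while the 100% control is not disclosed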
MT1-MMP act inh: inhibitors of human MT1-MMP activation; P50281; GFP/RFP ratio change, % at 20 µM; HT1080 RFP-PRO-GFP cells, GFP/RFP ratio fluorescence, overnight; percent of plate control window, DMSO zero; hit rate 0.061% among 360,000;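 active = GFP/RFP ratio change of at least 30% with cell ATP level not reduced by more than half and red fluorescence within 50% of control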
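Material: RFP-PRO-GFP reporter HT1080 cells. Dosing: single-point 20 µM compound, 1% DMSO. Controls: DMSO and RFP-L50D-GFP cell wells. Timing: cells overnight before dosing, compound overnight, 37 °C, 5% CO2. Measure: GFP/RFP fluorescence ratio.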
Rh123 counter: membrane potential counter-screen of mitochondrial pore inhibitors; isolated mitochondria, Rhodamine 123 fluorescence; shares compounds with MPTP block; hit rate 78% among 5,000; inhibition, % at 10 µM; in the data active = inhibition above about 22%;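 also: 0% = DMSO vehicle and 100% = positive control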
MPTP abs DR: MPTP inhibition, dose response swelling confirmation. shares compounds with MPTP block. isolated mitochondria swelling, absorbance. IC50, µM. hit rate 58% among 780; in the data active = IC50 below about 20 µM
MPTP cs DR: counter-screen for mitochondrial permeability transition pore inhibitors, dose response; isolated mitochondria counterscreen, fluorescence read-out; AID 651564; shares compounds with MPTP block; IC50, µM; hit rate 49% among 780; in the data active = IC50 below about 80 µM
* hit, by the source's call. Shown are actives, neighbours in structure and some others; about 4.7% of the full set was active somewhere.

How did C#CCN(C1CC1)S(=O)(=O)c1ccccc1Br do in these assays?
ADAM17 inh: 0.8; ADAM10 inh: 5.8

What do the screens show for `CC(C(=O)Nc1ccccc1)c1ccc(-c2ccccc2)c(F)c1` (configuration not stated)?
SKN-1 inh: 4.2; NR3A LBD binder: 2.3; MPTP block: 86.4*; MT1-MMP act inh: -5.1; Rh123 counter: 122.2*

What do the screens show for `NC(=S)n1[nH]c(-c2ccc([N+](=O)[O-])cc2)c(N=Nc2cccc(Cl)c2)c1=O`?
SKN-1 inh: 5.7; NR3A LBD binder: 24.6*; ADAM17 inh: -0.1; MPTP block: 89.5*; ADAM10 inh: 3.8; MT1-MMP act inh: -1.8; Rh123 counter: 70.5*

How did CC1=NN(C(N)=S)C(=O)C1N=Nc1c(Br)cc(Br)cc1Br (configuration not stated) do in these assays?
SKN-1 inh: 18.0; NR3A LBD binder: 2.4; ADAM17 inh: 0.0; MPTP block: 56.4*; ADAM10 inh: 11.3; MT1-MMP act inh: 9.9; Rh123 counter: 78.3*

What do the screens show for `COc1cccc(Nc2nc3ccccc3nc2NS(=O)(=O)c2cccs2)c1`?
SKN-1 inh: -2.7; NR3A LBD binder: 21.1*; ADAM17 inh: -3.5; MPTP block: 58.4*; ADAM10 inh: -16.1; MT1-MMP act inh: -1.1; Rh123 counter: 70.6*

What do the screens show for `O=C(Nc1nc(-c2ccco2)c(-c2ccco2)s1)C1CCC1`?
SKN-1 inh: 2.6; NR3A LBD binder: -8.0; ADAM17 inh: 1.9; MPTP block: 1.6; ADAM10 inh: -5.7; MT1-MMP act inh: -4.8

What do the screens show for `CCOC(=O)c1ccc2nc(Nc3nc4ccc(F)cc4s3)sc2c1`?
SKN-1 inh: 0.2; NR3A LBD binder: 28.1*; ADAM17 inh: -4.4; MPTP block: 100.9*; ADAM10 inh: -17.8; MT1-MMP act inh: 1.0; Rh123 counter: 6.7; MPTP abs DR: 5.02*; MPTP cs DR: <2.5*

How did O=C(CC1SC(=Nc2ccc(OC(F)F)cc2)N(CCC2=CCCCC2)C1=O)Nc1ccccc1F (configuration not stated) do in these assays?
SKN-1 inh: -3.6; NR3A LBD binder: 2.4; ADAM17 inh: -1.0; MPTP block: 95.7*; ADAM10 inh: 11.5; MT1-MMP act inh: -8.4; Rh123 counter: 71.8*

What do the screens show for `CCOC(=O)c1cccc(NC(=O)CSc2nc3cccnc3n2C)c1`?
SKN-1 inh: -7.7; NR3A LBD binder: -0.7; ADAM17 inh: -0.8; MPTP block: 73.2*; ADAM10 inh: 3.4; MT1-MMP act inh: 4.3; Rh123 counter: 28.8*

How did O/N=C1\CCSc2ccc(F)cc21 do in these assays?
SKN-1 inh: -5.9; NR3A LBD binder: 0.9; ADAM17 inh: -9.4; MPTP block: 0.8; ADAM10 inh: -17.9; MT1-MMP act inh: 3.0

Results for COc1cccc(CNC2CCCc3ccccc32)c1OC (configuration not stated) ?
SKN-1 inh: 8.1; NR3A LBD binder: 0.8; ADAM17 inh: -0.4; MPTP block: 60.2*; ADAM10 inh: -11.4; MT1-MMP act inh: 0.6; Rh123 counter: 4.9; MPTP abs DR: >100; MPTP cs DR: >80

Results for CCn1cc(CN(C)S(=O)(=O)c2ccc3ccccc3c2)c(C)n1 ?
SKN-1 inh: 8.3; NR3A LBD binder: -0.8; ADAM17 inh: -0.2; MPTP block: 91.4*; ADAM10 inh: 3.1; MT1-MMP act inh: -7.8; Rh123 counter: 84.6*

How did CCc1cc2cc(C)cc(C)c2nc1SCC(=O)N1CCN(C(=O)c2ccco2)CC1 do in these assays?
SKN-1 inh: -16.7; NR3A LBD binder: -0.9; ADAM17 inh: -3.3; MPTP block: 64.4*; ADAM10 inh: 0.6; MT1-MMP act inh: -5.1; Rh123 counter: 30.1*

What do the screens show for `CCOC(=O)c1c(NC(=O)CSc2nc3cccnc3n2C)sc(C(C)=O)c1C`?
SKN-1 inh: 11.7; NR3A LBD binder: -0.6; MPTP block: 91.5*; MT1-MMP act inh: -3.5; Rh123 counter: 3.5; MPTP abs DR: 3.69*; MPTP cs DR: 3.54*

What do the screens show for `Cc1ccc(N/N=C(\C#N)C(N)=S)c(C)c1`?
SKN-1 inh: -3.5; NR3A LBD binder: -1.7; ADAM17 inh: 2.3; MPTP block: 89.9*; ADAM10 inh: 0.8; MT1-MMP act inh: 0.2; Rh123 counter: 83.1*

How did COc1ccc(-n2c(=S)[nH]c3cc(C(=O)NCc4ccccc4OC)ccc3c2=O)c(OC)c1 do in these assays?
SKN-1 inh: 10.9; NR3A LBD binder: -2.2; ADAM17 inh: 5.7; MPTP block: 0.4; ADAM10 inh: 14.4; MT1-MMP act inh: 0.6

What do the screens show for `COc1ccc(Oc2ccc(N/C=C3\CCCC3=O)cc2)cc1`?
SKN-1 inh: 4.8; NR3A LBD binder: -10.7; ADAM17 inh: -2.2; MPTP block: 0.8; ADAM10 inh: -2.2; MT1-MMP act inh: -1.6

How did CNC(=S)N1CCC(C(=O)c2ccc(Cl)cc2)CC1 do in these assays?
SKN-1 inh: 13.4; ADAM17 inh: 0.3; MPTP block: -0.6; ADAM10 inh: -7.5; MT1-MMP act inh: 3.2

Results for Cc1cc(C(F)(F)F)c(C#N)c(SCC(=O)Nc2nc3cc(Br)ccc3s2)n1 ?
SKN-1 inh: 6.9; NR3A LBD binder: 29.9*; ADAM17 inh: -5.5; MPTP block: 86.8*; ADAM10 inh: -5.8; MT1-MMP act inh: -83.6; Rh123 counter: 12.3; MPTP abs DR: 15.7*; MPTP cs DR: 3.25*

Results for COc1cc(OC)c(NC(=S)Nc2cc(Cl)cc(Cl)c2)cc1Cl ?
SKN-1 inh: -9.1; NR3A LBD binder: 26.7*; ADAM17 inh: 0.5; MPTP block: 104.0*; ADAM10 inh: -5.8; MT1-MMP act inh: 2.2; Rh123 counter: 83.6*

What do the screens show for `COCCOC(=O)C1=C(C)NC(=S)NC1c1ccc(OCC(=O)N2CC(C)OC(C)C2)c(OC)c1` (configuration not stated)?
SKN-1 inh: 3.3; NR3A LBD binder: -0.8; ADAM17 inh: -2.5; MPTP block: -2.6; ADAM10 inh: -6.6; MT1-MMP act inh: -5.0

How did O=c1oc2c(-c3ccc([N+](=O)[O-])cc3)cc(O)cc2s1 do in these assays?
SKN-1 inh: 18.5; NR3A LBD binder: -0.9; ADAM17 inh: 0.6; MPTP block: 78.4*; ADAM10 inh: 13.3; MT1-MMP act inh: 5.3; Rh123 counter: 55.4*

How did OC(c1ccc(F)cc1)c1nc(-c2csc3ccccc23)cs1 (configuration not stated) do in these assays?
SKN-1 inh: 22.8; ADAM17 inh: 4.6; MPTP block: 1.2; ADAM10 inh: 8.0; MT1-MMP act inh: 1.1

How did O=C1C=C(c2c(O)ccc3ccccc23)c2ccccc2C1=O do in these assays?
SKN-1 inh: 11.9; NR3A LBD binder: -8.5; ADAM17 inh: 4.2; MPTP block: 64.6*; ADAM10 inh: -0.2; MT1-MMP act inh: -4.8; Rh123 counter: 49.9*

Compound activity (PubChem BioAssay)
